Screening results (PubChem)
The list is not random: actives were taken first. Their share in the collection is about 1.8%.
Rce1 inhib – yeast Ras-converting enzyme inhibition; actives 0.27% (n = 290,000); Q03530; AID 2563; calls only; yeast membranes, quenched prenylated peptide cleavage fluorescence;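 active = fall in fluorescence gain of 50% or more versus controls, with final raw signal at or below 3038400; inconclusive = same 50% fall but final raw signal above 3038400; inactive = fall in fluorescence gain under 50%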;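 note: plate controls were neutral control wells for no effect and wells lacking membranes for full effect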
Runt-CBFb FRET – inhibitors of human RUNX1 Runt domain binding to CBFb; Q01196+Q13951; inhibition, % at 20 µM; AID 1496; Cerulean-Runt/Venus-CBFb FRET ratio 530/480, 1 h; actives 0.46% (n = 220,000);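 active = inhibition over about 50% at 20 µM in the single-dose screen, limit read from the data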;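 note: 0% = DMSO wells and 100% = excess unlabeled CBFb competitor control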
Target sequence (Q01196 whole entry, looked up, the tested form may be a part): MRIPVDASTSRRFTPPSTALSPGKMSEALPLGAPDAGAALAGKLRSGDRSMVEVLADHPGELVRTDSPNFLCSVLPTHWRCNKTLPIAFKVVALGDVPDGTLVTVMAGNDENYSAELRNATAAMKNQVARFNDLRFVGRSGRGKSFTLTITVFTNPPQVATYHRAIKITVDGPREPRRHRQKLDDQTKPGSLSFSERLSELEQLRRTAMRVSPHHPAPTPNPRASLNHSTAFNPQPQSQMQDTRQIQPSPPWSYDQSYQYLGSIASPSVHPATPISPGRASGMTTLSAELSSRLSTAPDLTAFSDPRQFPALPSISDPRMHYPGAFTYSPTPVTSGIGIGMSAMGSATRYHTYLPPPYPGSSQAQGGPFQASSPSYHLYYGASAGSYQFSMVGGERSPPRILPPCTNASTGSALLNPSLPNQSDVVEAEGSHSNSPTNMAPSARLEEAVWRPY
Target sequence (Q13951 whole entry, looked up, the tested form may be a part): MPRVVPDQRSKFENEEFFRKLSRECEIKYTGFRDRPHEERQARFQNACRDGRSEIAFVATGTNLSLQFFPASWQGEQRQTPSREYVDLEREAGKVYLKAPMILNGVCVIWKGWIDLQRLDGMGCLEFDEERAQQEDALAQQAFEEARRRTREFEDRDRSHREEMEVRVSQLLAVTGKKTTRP
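test system = Cerulean-tagged RUNX1 Runt domain (FRET donor) fusion protein | reagent = Venus-CBFb binding partner, 100 nM | incubation = protein complex preformed 1 h, compound exposure 1 h, room temperature, dark | detection = FRET fluorescence | read-out basis = loss of energy transfer signal | controls = 5 µM unlabeled CBFb as full-inhibition high control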
Platelet DG rel – modulates dense granule release in human platelets. human platelet-rich plasma, SFLLRN dense granule ATP release, luminescence. inhibition, %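 (compounds screened at 7.5 µM in platelet-rich plasma)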. actives 0.22% (n = 300,000). AID 1663;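 active = mean replicate score, as percent of positive control, at or above 50; inconclusive = mean below 50 but at least one replicate at or above 50; inactive = mean and every replicate below 50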
Runt-SMMHC FRET – blocks binding of human RUNX1 Runt domain to CBFb-SMMHC; actives 0.74% (n = 220,000); Cerulean-Runt/Venus-CBFb-SMMHC FRET ratio 530/480, 1 h; inhibition, % at 20 µM;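 active = mean inhibition across duplicate retests at 20 µM reaching about 50%, limit read from the data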;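 note: 0% = DMSO wells and 100% = wells with excess untagged CBFb-SMMHC; inhibitors lower the FRET ratio by blocking Runt binding to CBFb-SMMHC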
RanGTP-Imp inh – disruptors of Ran-importin-beta complex formation – biochemical, FRET, CFP-Ran, YFP-importin-beta, homogeneous, primary screen; cell-free CFP-Ran/YFP-importin-beta FRET ratio; inhibition, % (concentration not given with the values); actives 1.1% (n = 300,000);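 active = more than half of the replicate wells show a fall in the fluorescence ratio signal beyond about 16%, limit read from the data, passing the limit was not always enough; inconclusive = exactly half of the replicate wells pass the set limit; inactive = fewer than half of replicates pass the limit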;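 note: 0% = DMSO wells and 100% = Ran loaded with GDP instead of GTP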
Numbers without * were called inactive; i = inactive; ? = inconclusive; · = no result given; + = active, no number.

SMILES | Rce1 inhib | Runt-CBFb FRET | Platelet DG rel | Runt-SMMHC FRET | RanGTP-Imp inh
CC(=O)Nc1cc2c(ccc3ccccc32)oc1=O | i | -0.9 | -1.1 | 6.3 | ?
Cc1cccc2cc3c(NC(=O)C(C)(C)C)nn(CC(C)C)c3nc12 | i | · | 8.2 | · | 79.8*
CCc1ccc(-c2cc(C(F)(F)F)n3nc(C(=O)Nc4c(C)nn(Cc5ccccc5C)c4C)cc3n2)s1 | i | 7.1 | -6.0 | 11.9 | 35.0*
CC(C)C(=O)OC/C(O)=C(\C#N)c1nc2ccccc2[nH]1 | i | 4.5 | 0.1 | 14.8 | 15.3*
COc1ccc(OC)c(N2C(=O)CC(Cc3ccc(Cl)cc3)C2=O)c1 (stereo not given) | i | -2.2 | · | 0.5 | -3.0
COc1cc2c(cc1C1C(C#N)=C(N)OC3=C1C(=O)CC(C)(C)C3)OCO2 (stereo not given) | i | · | -1.4 | · | -1.7
O=c1oc2c(CN3CCCCC3)c(O)ccc2c2c1CCCC2 | ? | 22.8 | 1.0 | 49.6 | 8.6
COC(=O)c1ccc(/C=C/c2nc3ccccc3c(=O)[nH]2)cc1 | i | · | 62.8* | · | 7.8
CN(C)C(=O)CN1C(=O)NC(c2ccccc2)(c2ccccc2)C1=O | i | · | -27.0 | · | 10.4
COc1ccc(CNC(=O)CN2C(=O)C3C4C=CC(C4)C3C2=O)cc1 (stereo not given) | · | -1.3 | 1.9 | 0.5 | -3.0
CCn1cc(C(=O)N[C@H](C)c2ccccc2)c(=O)c2cc(F)c(N3CCN(C)CC3)cc21 | + | -6.6 | 1.1 | 0.2 | 1.3
O=C(NN=C(Cc1ccccc1)Cc1ccccc1)C1CC1 | i | 1.9 | 1.8 | -8.2 | 34.3*
CCCCOc1ccc(N(CC(=O)NC2CCCCC2)C(=O)CCC(=O)Nc2ccccn2)cc1 | i | · | -1.4 | · | 1.3
Cc1ccc2nc(-c3sc4nc(C)ccc4c3N)[nH]c2c1 | i | 4.3 | 0.3 | -9.9 | 1.8
CCCCC(=O)Nc1nn(C)c2nc3c(C)cccc3cc12 | i | 21.9 | 5.8 | 42.7 | 8.0
Cc1csc2c(=O)sc(NC(=O)c3cccs3)nc12 | i | 40.1 | -0.8 | 87.0* | 0.4
CCC(C)(C)c1ccc(OCCCC[n+]2cccc(C)c2C)c(C(C)(C)CC)c1 | + | -2.8 | 3.9 | -0.8 | 1.2
COc1ccc(C[C@@H]2CN3C(=NC[C@@H]3C)N2CCNC(=O)c2ccc(C)c(Br)c2)cc1 | i | -1.1 | 5.7 | 3.5 | -1.7
CCN(c1ccccc1)S(=O)(=O)c1ccc(OC)c(NC(=O)Cn2cnc3c2c(=O)n(C)c(=O)n3C)c1 | i | -6.0 | -1.1 | -2.7 | ?
Fc1ccccc1-c1ccc(/C=N/Nc2nc3ccccc3[nH]2)o1 | i | 19.9 | 18.4 | 76.7* | ·
CCOc1ccc(C2C(C#N)=C(N)Oc3cc(O)ccc32)cc1OCC (stereo not given) | i | · | -4.8 | · | 50.7*
CN1CCN(c2nc3ccccc3nc2C(C#N)S(=O)(=O)c2ccccc2)CC1 (stereo not given) | i | 41.8 | 10.7 | -4.3 | 64.3*
O=C1CN(c2nc(-c3ccccc3)c3cc(Cl)ccc3n2)c2ccccc2N1 | i | -23.9 | 7.0 | -68.4 | 1.1
O=C(O)CN1C(=O)C2C3CC(C2C1=O)C1C(c2ccccc2)c2sc(=O)[nH]c2SC31 (stereo not given) | i | 42.0 | 9.4 | 33.9 | 65.3*
CCOC(=O)C1=CN(CC2CCCO2)C=C(C(=O)OCC)C1c1ccccc1C(F)(F)F (stereo not given) | i | 109.4* | -0.7 | 91.1* | 5.4
SMILES | Rce1 inhib | Runt-CBFb FRET | Platelet DG rel | Runt-SMMHC FRET | RanGTP-Imp inh
COc1ccc(CCn2c(N)c(C#N)c3nc4ccccc4nc32)cc1OC | i | 18.4 | -1.1 | 31.3 | 7.3
Cc1cc(=O)oc2cc3c(cc12)OCCN3 | i | 9.8 | -7.4 | 43.7 | 97.1*
Cc1cccn2c(=O)c3cc(C#N)c(=N)n(CCCN4CCOCC4)c3nc12 | i | · | -1.8 | · | 184.3*
COC(=O)c1cc2ccsc2n1CC(=O)N(C)C1CCCCC1 | i | -2.0 | -7.0 | -2.8 | 0.2
CCC1(c2ccccc2)NC(=O)N(CC(=O)Nc2ccc3c(C)cc(=O)oc3c2)C1=O (stereo not given) | + | · | 0.2 | · | -2.2
CCc1cc(=O)oc2c(C)c(OC(C)C(=O)NC3CC(C)(C)NC(C)(C)C3)ccc12 (stereo not given) | + | · | 1.9 | · | 0.4
Cc1ccccc1N1C(=O)CC1(C#N)c1ccc(OCc2ccccc2)cc1 (stereo not given) | i | -3.0 | -2.5 | -5.6 | -3.5
CC1CCc2nc3ccc(S(=O)(=O)N4CCC(C(=O)NCc5ccccc5Cl)CC4)cc3c(C(=O)O)c2C1 (stereo not given) | i | · | -4.5 | · | 21.7*
O=S(=O)(c1ccccc1)c1cnn2c(C(F)(F)F)cc(-c3ccc(F)cc3)nc12 | + | 6.0 | -0.4 | 34.8 | 2.4
O=C(NCC(O)CO)c1csc(Nc2cccc3ccccc23)n1 (stereo not given) | i | · | 6.7 | · | -0.4
Cc1nc2cc(NC(=O)Nc3ccc(Br)cc3)ccc2o1 | · | 2.6 | 0.5 | -0.4 | 3.5
Cc1ccc(C2C3=C(CC(C)(C)CC3=O)Nc3n[nH]c(C)c32)cc1 (stereo not given) | i | -1.4 | -1.0 | -6.6 | -2.4
CC(C)(C)OC(=O)C(Cl)(C(=O)OC(C)(C)C)c1ccc2nnnn2n1 | i | 0.3 | -1.4 | -3.4 | 3.1
Nc1ccc2nc(-c3ccccc3)[nH]c2c1 | + | 0.1 | 4.3 | -5.5 | -1.7
Cc1ccc(Nc2nc3ccccc3nc2-n2nc(C)cc2C)cc1 | i | 4.3 | -4.8 | 11.0 | 30.7*
Cc1onc(-c2ccccc2Cl)c1C(=O)Nc1sc2c(c1C#N)CCC2 | i | 4.5 | -1.2 | 8.4 | 45.4*
CC1(C)Cc2c(sc3nc(NCCN4CCOCC4)n4ncnc4c23)CO1 | i | -0.9 | 52.3* | 4.5 | -4.6
Oc1c(N=NC(=S)Nc2ccccc2F)c2ccccc2n1Cc1ccccc1Cl | + | -1.6 | 4.4 | -6.0 | ·
Cc1cc(Br)c(NC(=O)Cn2c([N+](=O)[O-])cnc2C)cc1C | i | · | -0.7 | · | 4.4
CCc1c(C)c2ccc(O)c(CN3CCCC3)c2oc1=O | ? | · | 0.7 | · | 10.7
CCN(CC)c1ccc2cc(NC(=O)CCC(=O)O)c(=O)oc2c1 | · | 18.4 | -5.8 | 62.6* | 136.0*
c1cncc(-c2nnc3sc(-c4ccco4)nn23)c1 | i | 2.8 | 1.2 | -3.2 | 4.6
CN(C)c1ccc(C2C3C(=O)NC(=O)C3ON2c2ccc(Cl)cc2)cc1 (stereo not given) | i | 5.7 | 3.4 | 2.2 | 22.0*
Cc1ccc(NC(=O)COc2coc(CN3CCc4ccccc43)cc2=O)cc1Cl | i | · | -4.3 | · | -2.1
C=C(C)CN1CCN(c2c(CCC#N)c(C)c(C#N)c3nc4ccccc4n23)CC1 | i | -32.0 | -26.0 | -66.2 | 3.6
SMILES | Rce1 inhib | Runt-CBFb FRET | Platelet DG rel | Runt-SMMHC FRET | RanGTP-Imp inh
CCCC(=O)Oc1ccc2c(C)cc(=O)oc2c1 | i | 8.0 | -0.1 | 23.5 | ?
C#CCOc1ccc(C2C(C#N)=C(N)Oc3cc(O)ccc32)cc1 (stereo not given) | i | · | -10.0 | · | 66.5*
CNc1sc(C(=O)c2ccc(F)cc2)c(N)c1-c1nc2ccccc2s1 | i | 4.7 | -1.5 | 0.0 | -0.3
Cc1ccc(Cn2cccc(-c3nc4ccccc4s3)c2=O)cc1 | i | 49.5 | -3.5 | 133.7* | ?
CN1CCN(C(=O)c2cc3c(=O)n4ccccc4nc3s2)CC1 | i | · | -8.5 | · | 19.7*
O=S1(=O)CCN(Cc2csc(-c3cccs3)n2)CC1 | i | 1.4 | 52.5* | 0.1 | 1.5
